According to ChEMBL document CHEMBL4043082, “Clerodane Diterpenoid Glucosides from the Stems of Tinospora sinensis” (J Nat Prod, 2017):

Experiments:
HeLa = experiment: Cytotoxicity against human HeLa cells assessed as reduction in cell viability incubated for 48 hrs by MTT assay; format: functional, cell-based
Procedure, shortened: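 HeLa cells seeded at 8 × 10^3 per well, exposed in triplicate to 2.5, 5, 10, 20 and 50 μM of each compound at 37 °C for 48 h; doxorubicin as positive control. MTT (5 mg/mL) added for 4 h, formazan dissolved in DMSO, absorbance at 570 nm; IC50 by Logit method.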

N9 = experiment: Inhibition of LPS-induced nitric oxide production in mouse N9 cells by Griess reaction based assay; format: functional, cell-based
Procedure, shortened: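 N9 microglial cells activated with LPS; nitrite accumulation in culture supernatants measured by Griess reaction; microglial cell viability checked in parallel by MTT assay.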

IC50 (N9)	Structure (SMILES)	IC50 (HeLa)
≥ 100 µM	COc1cc(/C=C/C(=O)O[C@H]2C[C@H](O)[C@H](O)[C@@H]3[C@@H]2CC[C@@]2(O)C(=O)O[C@H](c4ccoc4)C[C@@]32C)ccc1O[C@@H]1O[C@H](CO)[C@@H](O)[C@H](O)[C@H]1O	≥ 10 µM
≥ 100 µM	COc1cc(/C=C/C(=O)O[C@@H]2C[C@H](O)[C@H](O)[C@@H]3[C@@H]2CC[C@@]2(O)C(=O)O[C@H](c4ccoc4)C[C@@]32C)ccc1O[C@@H]1O[C@H](CO)[C@@H](O)[C@H](O)[C@H]1O	≥ 10 µM
	COc1cccc2c1C(=O)c1c(O)c3c(c(O)c1C2=O)C[C@@](O)(C(=O)CO)C[C@@H]3O[C@H]1C[C@H](N)[C@H](O)[C@H](C)O1 [DOXORUBICIN]	0.32 µM
≥ 100 µM	CC(=O)O[C@H]1C[C@@H](O[C@@H]2O[C@H](CO)[C@@H](O)[C@H](O)[C@H]2O)[C@H]2CC[C@@]3(O)C(=O)O[C@H](c4ccoc4)C[C@@]3(C)[C@@H]2[C@H]1O	≥ 10 µM
≥ 100 µM	COc1cc(/C=C\C(=O)O[C@@H]2C[C@H](OC(C)=O)[C@H](O)[C@@H]3[C@@H]2CC[C@@]2(O)C(=O)O[C@H](c4ccoc4)C[C@@]32C)ccc1O[C@@H]1O[C@H](CO)[C@@H](O)[C@H](O)[C@H]1O	≥ 10 µM
≥ 100 µM	C[C@@]12C[C@@H](c3ccoc3)OC(=O)[C@]1(O)CC[C@H]1[C@H]2[C@@H](O)[C@@H](O)C[C@H]1O[C@@H]1O[C@H](CO)[C@@H](O)[C@H](O)[C@H]1O	8.35 µM
≥ 100 µM	COc1cc(/C=C/C(=O)O[C@H]2C[C@H](OC(C)=O)[C@H](O)[C@@H]3[C@@H]2CC[C@@]2(O)C(=O)O[C@H](c4ccoc4)C[C@@]32C)ccc1O[C@@H]1O[C@H](CO)[C@@H](O)[C@H](O)[C@H]1O	≥ 10 µM
≥ 100 µM	C[C@@]12CC[C@@]3(O)C(=O)O[C@H](c4ccoc4)C[C@@]3(C)[C@@H]1[C@@H](O[C@@H]1O[C@H](CO)[C@@H](O)[C@H](O)[C@H]1O)C=CC2=O	≥ 10 µM
≥ 100 µM	C[C@@]12C[C@@H](c3ccoc3)OC(=O)[C@]1(O)CC[C@]1(C)[C@H]2[C@H]2C=C[C@]1(O[C@@H]1O[C@H](CO)[C@@H](O)[C@H](O)[C@H]1O)C(=O)O2	≥ 10 µM
≥ 100 µM	COc1cc(/C=C/C(=O)O[C@@H]2C[C@H](O)[C@H](OC(C)=O)[C@@H]3[C@@H]2CC[C@@]2(O)C(=O)O[C@H](c4ccoc4)C[C@@]32C)ccc1O[C@@H]1O[C@H](CO)[C@@H](O)[C@H](O)[C@H]1O	≥ 10 µM
≥ 100 µM	COc1cc(/C=C/C(=O)O[C@@H]2C[C@H](OC(C)=O)[C@H](O)[C@@H]3[C@@H]2CC[C@@]2(O)C(=O)O[C@H](c4ccoc4)C[C@@]32C)ccc1O[C@@H]1O[C@H](CO)[C@@H](O)[C@H](O)[C@H]1O	≥ 10 µM
≥ 100 µM	COc1cc(/C=C/C(=O)O[C@@H]2CC[C@H](O)[C@@H]3[C@@H]2CC[C@@]2(O)C(=O)O[C@H](c4ccoc4)C[C@@]32C)ccc1O[C@@H]1O[C@H](CO)[C@@H](O)[C@H](O)[C@H]1O	≥ 10 µM
≥ 100 µM	CC(=O)O[C@@H]1[C@@H]2[C@H](CC[C@@]3(O)C(=O)O[C@H](c4ccoc4)C[C@@]23C)[C@H](O[C@@H]2O[C@H](CO)[C@@H](O)[C@H](O)[C@H]2O)C[C@@H]1O	≥ 10 µM
≥ 100 µM	CC(=O)O[C@@H]1[C@@H]2[C@H](CC[C@@]3(O)C(=O)O[C@H](c4ccoc4)C[C@@]23C)[C@H](O[C@@H]2O[C@H](CO)[C@@H](O)[C@H](O)[C@H]2O)C[C@@H]1OC(C)=O	≥ 10 µM
